Laboratory results from publication PMC4157762 (Bioconjugate Chemistry, 2014).

Columns and labels:
Dynamic light scattering = type: physicochemical; details: DLS at stock concentration, 15 measurements, regularization fit
Summary of the method: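 Samples were spun 15 min at 18 000 g and measured at stock concentration at 100% laser power until intensity readings were consistent. 15 measurements per sample gave the size distribution by regularization fit. Effective radius and aggregation by intensity and by mass were reported. Controls were maleimide-capped XTEN (negative) and BSA (positive), with BSA re-measured after 10 min at 80 °C and 5 min on ice.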

[1] = type: physicochemical; details: as E13; dimer peak of the precursor before conjugation
Summary of the method: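 Vydac C4 column (5 μm, 300 Å, 4.6 × 150 mm), ambient temperature, 1 mL/min. Equilibrated at 5% B, then a linear gradient of 5–50% B over 45 min. 20 μg protein injected. Absorbance read at 214 nm. The thiol-XTEN precursor was run before conjugation.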

HIV-1Ba-L = test: In vitro antiviral MAGI assay; type: cell-based; details: read-out: IC50 for inhibition of virus replication, MAGI CCR5 cells, 48 h, β-galactosidase read-out (Gal-screen), triplicate
Summary of the method: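 MAGI CCR5 cells are HeLa-derived, express CXCR4, CD4 and CCR5, and carry an HIV-1 LTR–β-galactosidase reporter. Cells were plated at 1 × 10^4 per well and adhered overnight at 37 °C. Medium was replaced with the compound range (up to 10 nM), then HIV-1Ba-L was added. After 48 h, lysates were read with Gal-screen and expressed as % of the no-compound blank. Tested in triplicate with unmodified-peptide and capped-XTEN controls.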

[2] = dosed in rats; cited from earlier work

Substance | aggregation by intensity (Dynamic light scattering) [%] | aggregation by mass (Dynamic light scattering) [%] | also measured
BSA (heat treated): heat-treated BSA, positive control for aggregation in DLS | 92.2 | 28 | –
BSA (not heat treated): BSA (Fermentas), DLS control before heat treatment | 0 | 0 | –
SAGSPTPGTSESATPESGPGSEPATSGSETPGTSESATPESGPGSEPATSGSETPGTSESATPESGPGTSTEPSEGSAPGTSESATPESGPGSPAGSPTSTEEGSPAGSPTSTEEGSPAGSPTSTEEGTSESATPESGPGTSTEPSEGSAPGTSESATPESGPGSEPATSGSETPGTSESATPESGPGSEPATSGSETPGTSESATPESGPGTSTEPSEGSAPGSPAGSPTSTEEGTSESATPESGPGSEPATSGSETPGTSESATPESGPGSPAGSPTSTEEGSPAGSPTSTEEGTSTEPSEGSAPGTSESATPESGPGTSESATPESGPGTSESATPESGPGSEPATSGSETPGSEPATSGSETPGSPAGSPTSTEEGTSTEPSEGSAPGTSTEPSEGSAPGSEPATSGSETPTAEAAGCGTAEAASASR [XTEN-1] | – | – | C4 RPC retention time of suspected disulfide-bonded dimer [1]: 21.2 min
Enfuvirtide | – | – | IC50 (HIV-1Ba-L): 0.38 nM
enfuvirtide | – | – | half-life in rats [2]: 2.8 h
